ChEMBL document CHEMBL1154414, “In vitro and in vivo activities of T-705 against arenavirus and bunyavirus infections” (Antimicrob Agents Chemother, 2007)
The source made the active and inactive calls. No cut-off for these calls is given here.

Columns and labels:
[1] = test system: Pichinde virus; assay: Antiviral activity against Pichinde virus An 4763 infected Syrian golden hamster assessed as inhibition of liver damage at 20 mg/kg, po twice daily for 7 days administered 24 hrs post viral-challenge measured on day 7 of viral infection; type: functional, organism-based; design: dose 20 mg/kg
[2] = test system: Pichinde virus; assay: Antiviral activity against Pichinde virus An 4763 infected Syrian golden hamster assessed as mean serum ALT levels at 30 mg/kg, po twice daily for 7 days administered 4 hrs before viral-challenge measured on day 7 of viral infection; type: functional
[3] = test system: Pichinde virus; assay: Antiviral activity against Pichinde virus An 4763 infected Syrian golden hamster assessed as mean viral titer per 0.1 g of liver at 30 mg/kg, po twice daily for 7 days administered 4 hrs before viral-challenge measured on day 7 of viral infection; type: functional
[4] = test system: Punta Toro virus; assay: Antiviral activity against 500 PFU Punta Toro virus Adames infected C57BL/6 mouse assessed as animals with detectable virus level in liver at 25 mg/kg, po twice daily administered 4 hrs before viral challenge measured on day 4 of viral infection; type: functional
Method in brief: (§1)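 T-705 was suspended in 0.4% carboxymethylcellulose and given by oral gavage twice daily. Mice were infected subcutaneously with PTV. Five mice per group (10 placebo) were sacrificed on day 3 or 4. Liver homogenate or serum was serially diluted onto triplicate LLC-MK2 monolayers, and CPE was read at 6–8 days. The detection limit was 2.8 log10 CCID50 per 0.1 g liver or 0.1 ml serum.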

[5] = test system: Punta Toro virus; assay: Antiviral activity against 500 PFU Punta Toro virus Adames infected C57BL/6 mouse assessed as animals with detectable virus level in serum at 200 mg/kg, po twice daily administered 4 hrs before viral challenge measured on day 4 of viral infection; type: functional; method in brief: as §1
[6] = test system: Punta Toro virus; assay: Antiviral activity against 500 PFU Punta Toro virus Adames infected C57BL/6 mouse assessed as animals with detectable virus level in serum at 25 mg/kg, po twice daily administered 4 hrs before viral challenge measured on day 4 of viral infection; type: functional; method in brief: as §1
[7] = test system: Punta Toro virus; assay: Antiviral activity against Punta Toro virus Adames infected Syrian golden hamster assessed as mean viral titer per 0.1 g of liver at 15 mg/kg, po twice daily administered 4 hrs before viral challenge measured on day 4 of viral infection; type: functional
[8] = test system: Punta Toro virus; assay: Antiviral activity against 500 PFU Punta Toro virus Adames infected C57BL/6 mouse assessed as mean serum ALT levels at 10 mg/kg, po twice daily administered 4 hrs before viral challenge measured on day 3 of viral infection; type: functional
Method in brief: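 Subcutaneous PTV infection was followed by oral gavage twice daily with drug suspended in 0.4% CMC. Serum was collected from 5 sacrificed mice per group (10 placebo) on day 3 or 4. ALT activity was measured by kinetic assay, and sham-infected mice set the baselines.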

[9] = test system: Punta Toro virus; assay: Antiviral activity against 500 PFU Punta Toro virus Adames infected C57BL/6 mouse assessed as mean viral titer per 0.1 g of liver at 200 mg/kg, po twice daily administered 4 hrs before viral challenge measured on day 4 of viral infection; type: functional
Method in brief: (§2)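 Mice were infected subcutaneously with PTV and dosed by oral gavage twice daily; 5 per group (10 placebo) were killed on day 3 or 4. Liver homogenate or serum was serially diluted onto triplicate LLC-MK2 monolayers, and CPE was read 6–8 days later. 50% endpoints gave log10 CCID50 per 0.1 g liver or 0.1 ml serum. Detection range was 2.8–9.5; undetectable samples were assigned <2.8.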

[10] = test system: Punta Toro virus; assay: Antiviral activity against 5000 PFU Punta Toro virus Adames infected C57BL/6 mouse assessed as survival at 10 mg/kg, po twice daily for 5 days administered 24 hrs post viral challenge; type: functional
Method in brief: (§3)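 PTV was inoculated subcutaneously into mice in groups of 15 (25–30 placebo). Dosing was by oral gavage twice daily for 5–7 days, with T-705 suspended in 0.4% CMC and ribavirin in saline. Remaining animals were observed 21–28 days for survival and day of death. Test doses had first been checked for tolerance in uninfected animals.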

[11] = test system: Punta Toro virus; assay: Antiviral activity against 500 PFU Punta Toro virus Adames infected C57BL/6 mouse assessed as mean viral titer per 0.1 mL of serum at 5 mg/kg, po twice daily administered 4 hrs before viral challenge measured on day 3 of viral infection; type: functional; method in brief: as §2
[12] = test system: Punta Toro virus; assay: Antiviral activity against 500 PFU Punta Toro virus Adames infected C57BL/6 mouse assessed as animals with detectable virus level in liver at 30 mg/kg, po twice daily administered 4 hrs before viral challenge measured on day 3 of viral infection; type: functional; method in brief: as §1
[13] = test system: Punta Toro virus; assay: Antiviral activity against Punta Toro virus Adames infected Syrian golden hamster assessed as animals with detectable virus level in serum at 60 mg/kg, po twice daily administered 4 hrs before viral challenge measured on day 4 of viral infection; type: functional
[14] = test system: Pichinde virus; assay: Antiviral activity against Pichinde virus An 4763 infected Syrian golden hamster assessed as animals with detectable virus level in liver at 60 mg/kg, po twice daily for 7 days administered 4 hrs before viral-challenge measured on day 7 of viral infection; type: functional
[15] = test system: Tacaribe virus; assay: Antiviral activity against Tacaribe virus TRVL11573 assessed as reduction of 1 log10 unit viral titer yields after 7 to 8 days; type: functional; conditions: Mammarenavirus tacaribeense
[16] = test system: Punta Toro virus; assay: Antiviral activity against 500 PFU Punta Toro virus Adames infected C57BL/6 mouse assessed as survival at 25 mg/kg, po twice daily for 5 days administered 4 hrs before viral challenge; type: functional, organism-based; design: dose 25 mg/kg; method in brief: as §3
[17] = test system: Punta Toro virus; assay: Antiviral activity against 500 PFU Punta Toro virus Adames infected C57BL/6 mouse assessed as mean serum ALT levels at 75 mg/kg, po twice daily administered 4 hrs before viral challenge measured on day 4 of viral infection; type: functional
Method in brief: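 C57BL/6 mice received subcutaneous PTV, then oral gavage twice daily for 5–7 days. T-705 was given in 0.4% CMC and ribavirin in saline. Five mice per group (10 placebo) were killed on day 3 or 4, and serum was collected. ALT activity was measured by kinetic assay. Three sham-infected mice set baselines.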

Structure (SMILES)	Activity [1]	Activity [2] [IU/L]	log10CCID50 [3]	Activity [4] [%]	Activity [5] [%]	Activity [6] [%]	log10CCID50 [7]	Activity [8] [IU/L]	log10CCID50 [9]	survival at 10 mg/kg [10] [%]	log10CCID50 [11]	Activity [12] [%]	Activity [13] [%]	Activity [14] [%]	EC90 [15] [µM]	Activity [16]	Activity [17] [IU/L]
NC(=O)c1nc(F)cnc1O [FAVIPIRAVIR]	Active	378	6.4	0	0	20	>6.9	501	<2.8	40	7.2	0	20	0	6	Active	–
NC(=O)c1ncn([C@@H]2O[C@H](CO)[C@@H](O)[C@H]2O)n1 [RIBAVIRIN]	–	–	–	–	–	–	–	–	–	–	–	–	–	–	–	–	38
